The source made the active and inactive calls. The calls are words filed in the database; no cut-off is given here.
Test system: Radical scavenging activity
Assay: Antioxidant activity assessed as DPPH free radical scavenging activity
Assay type: functional
Details: not given

SMILES	IC50
CN(C)c1ccc(/C=C2\Cc3ccccc3C2=O)c([N+](=O)[O-])c1	> 50 µM
O=C1/C(=C/c2ccc(N3CCCC3)cc2)CC/C1=C\c1ccc(N2CCCC2)cc1	> 50 µM
CN(C)c1ccc(/C=C/C(=O)/C=C/c2ccc(N(C)C)cc2[N+](=O)[O-])c([N+](=O)[O-])c1	> 50 µM
CCOC(OCC)c1ccc(/C=C2\CCC/C(=C\c3ccc(C(OCC)OCC)cc3)C2=O)cc1	20.1 µM
CN1C/C(=C/c2ccc(N3CCCC3)cc2)C(=O)/C(=C/c2ccc(N3CCCC3)cc2)C1	43.3 µM
CCOC(OCC)c1ccc(/C=C/C(=O)/C=C/c2ccc(C(OCC)OCC)cc2)cc1	> 50 µM
O=C1/C(=C/c2ccc(N3CCCC3)cc2)Cc2ccccc21	> 50 µM
CN(C)c1ccc(/C=C2/CCC/C(=C\c3ccc(N(C)C)cc3[N+](=O)[O-])C2=O)c([N+](=O)[O-])c1	32.5 µM
O=C1/C(=C\c2ccc(N3CCCC3)cc2)CNC/C1=C\c1ccc(N2CCCC2)cc1	26.9 µM
CCOC(OCC)c1ccc(/C=C2\CN(Cc3ccccc3)C/C(=C\c3ccc(C(OCC)OCC)cc3)C2=O)cc1	28.2 µM
CN(C)c1ccc(/C=C2/CN(Cc3ccccc3)C/C(=C\c3ccc(N(C)C)cc3[N+](=O)[O-])C2=O)c([N+](=O)[O-])c1	> 50 µM
O=C1/C(=C\c2ccc(N3CCCC3)cc2)COC/C1=C\c1ccc(N2CCCC2)cc1	> 50 µM
O=C1/C(=C\c2ccc(N3CCCC3)cc2)CCC/C1=C\c1ccc(N2CCCC2)cc1	31.3 µM
CN1C/C(=C/c2ccc(N(C)C)cc2[N+](=O)[O-])C(=O)/C(=C/c2ccc(N(C)C)cc2[N+](=O)[O-])C1	18.4 µM
O=C1O[C@H]([C@@H](O)CO)C(O)=C1O [ASCORBIC ACID]	19.4 µM
CN(C)c1ccc(/C=C2\CCc3ccccc3C2=O)c([N+](=O)[O-])c1	23 µM
CN(C)c1ccc(/C=C/C(=O)C2CCc3ccccc3C2=O)c([N+](=O)[O-])c1 (configuration not stated)	49.1 µM
CCOC(OCC)c1ccc(/C=C2\CN(C)C/C(=C\c3ccc(C(OCC)OCC)cc3)C2=O)cc1	20.4 µM
O=C1/C(=C/c2ccc(N3CCCC3)cc2)CCc2ccccc21	29.2 µM
O=C(/C=C/c1ccc(N2CCCC2)cc1)/C=C/c1ccc(N2CCCC2)cc1	> 50 µM
CN(C)c1ccc(/C=C2/CNC/C(=C\c3ccc(N(C)C)cc3[N+](=O)[O-])C2=O)c([N+](=O)[O-])c1	25.7 µM
CCOC(OCC)c1ccc(/C=C2\Cc3ccccc3C2=O)cc1	37.2 µM
CCOC(OCC)c1ccc(/C=C2\COC/C(=C\c3ccc(C(OCC)OCC)cc3)C2=O)cc1	29.3 µM
CCOC(OCC)c1ccc(/C=C2\CNC/C(=C\c3ccc(C(OCC)OCC)cc3)C2=O)cc1	19.3 µM
O=C(/C=C/c1ccc(N2CCCC2)cc1)C1CCc2ccccc2C1=O (configuration not stated)	27.9 µM
CN(C)c1ccc(/C=C2/COC/C(=C\c3ccc(N(C)C)cc3[N+](=O)[O-])C2=O)c([N+](=O)[O-])c1	29.2 µM
CCOC(OCC)c1ccc(/C=C/C(=O)C2CCc3ccccc3C2=O)cc1 (configuration not stated)	> 50 µM
CCOC(OCC)c1ccc(/C=C2\CCc3ccccc3C2=O)cc1	39.5 µM
O=C1/C(=C\c2ccc(N3CCCC3)cc2)CN(Cc2ccccc2)C/C1=C\c1ccc(N2CCCC2)cc1	> 50 µM
CN(C)c1ccc(/C=C2\CC/C(=C\c3ccc(N(C)C)cc3[N+](=O)[O-])C2=O)c([N+](=O)[O-])c1	47.8 µM

Test system: not listed separately
Assay: Cytotoxicity against rat PC12 cells at 0.01 to 100 uM after 24 hrs by MTT assay
Assay type: cell-based
Details: pc-12, 24 h
Summary of the method: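 PC12 cells kept in RPMI-1640 with 10% heat-inactivated FBS and 1% penicillin-streptomycin at 37°C, 5% CO2. Seeded 1×10^4 cells/well, exposed to compound (0.01-100 μM) for 24 h. MTT (2.0 mg/ml) added for 4 h at 37°C, formazan dissolved in DMSO, read at 570/630 nm. Viability given as percent of control cultures.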

SMILES	Activity
CN(C)c1ccc(/C=C2\Cc3ccccc3C2=O)c([N+](=O)[O-])c1	Non-toxic
O=C1/C(=C/c2ccc(N3CCCC3)cc2)CC/C1=C\c1ccc(N2CCCC2)cc1	Non-toxic
CN(C)c1ccc(/C=C/C(=O)/C=C/c2ccc(N(C)C)cc2[N+](=O)[O-])c([N+](=O)[O-])c1	Non-toxic
CCOC(OCC)c1ccc(/C=C2\CCC/C(=C\c3ccc(C(OCC)OCC)cc3)C2=O)cc1	Non-toxic
CN1C/C(=C/c2ccc(N3CCCC3)cc2)C(=O)/C(=C/c2ccc(N3CCCC3)cc2)C1	Non-toxic
CCOC(OCC)c1ccc(/C=C/C(=O)/C=C/c2ccc(C(OCC)OCC)cc2)cc1	Non-toxic
O=C1/C(=C/c2ccc(N3CCCC3)cc2)Cc2ccccc21	Non-toxic
CN(C)c1ccc(/C=C2/CCC/C(=C\c3ccc(N(C)C)cc3[N+](=O)[O-])C2=O)c([N+](=O)[O-])c1	Non-toxic
O=C1/C(=C\c2ccc(N3CCCC3)cc2)CNC/C1=C\c1ccc(N2CCCC2)cc1	Non-toxic
CCOC(OCC)c1ccc(/C=C2\CN(Cc3ccccc3)C/C(=C\c3ccc(C(OCC)OCC)cc3)C2=O)cc1	Non-toxic
CN(C)c1ccc(/C=C2/CN(Cc3ccccc3)C/C(=C\c3ccc(N(C)C)cc3[N+](=O)[O-])C2=O)c([N+](=O)[O-])c1	Non-toxic
O=C1/C(=C\c2ccc(N3CCCC3)cc2)COC/C1=C\c1ccc(N2CCCC2)cc1	Non-toxic
O=C1/C(=C\c2ccc(N3CCCC3)cc2)CCC/C1=C\c1ccc(N2CCCC2)cc1	Non-toxic
CN1C/C(=C/c2ccc(N(C)C)cc2[N+](=O)[O-])C(=O)/C(=C/c2ccc(N(C)C)cc2[N+](=O)[O-])C1	Non-toxic
CN(C)c1ccc(/C=C2\CCc3ccccc3C2=O)c([N+](=O)[O-])c1	Non-toxic
CN(C)c1ccc(/C=C/C(=O)C2CCc3ccccc3C2=O)c([N+](=O)[O-])c1 (configuration not stated)	Non-toxic
CCOC(OCC)c1ccc(/C=C2\CN(C)C/C(=C\c3ccc(C(OCC)OCC)cc3)C2=O)cc1	Non-toxic
O=C1/C(=C/c2ccc(N3CCCC3)cc2)CCc2ccccc21	Non-toxic
O=C(/C=C/c1ccc(N2CCCC2)cc1)/C=C/c1ccc(N2CCCC2)cc1	Non-toxic
CN(C)c1ccc(/C=C2/CNC/C(=C\c3ccc(N(C)C)cc3[N+](=O)[O-])C2=O)c([N+](=O)[O-])c1	Non-toxic
CCOC(OCC)c1ccc(/C=C2\CC/C(=C\c3ccc(C(OCC)OCC)cc3)C2=O)cc1	Non-toxic
CCOC(OCC)c1ccc(/C=C2\Cc3ccccc3C2=O)cc1	Non-toxic
CCOC(OCC)c1ccc(/C=C2\COC/C(=C\c3ccc(C(OCC)OCC)cc3)C2=O)cc1	Non-toxic
CCOC(OCC)c1ccc(/C=C2\CNC/C(=C\c3ccc(C(OCC)OCC)cc3)C2=O)cc1	Non-toxic
O=C(/C=C/c1ccc(N2CCCC2)cc1)C1CCc2ccccc2C1=O (configuration not stated)	Non-toxic
CN(C)c1ccc(/C=C2/COC/C(=C\c3ccc(N(C)C)cc3[N+](=O)[O-])C2=O)c([N+](=O)[O-])c1	Non-toxic
CCOC(OCC)c1ccc(/C=C/C(=O)C2CCc3ccccc3C2=O)cc1 (configuration not stated)	Non-toxic
CCOC(OCC)c1ccc(/C=C2\CCc3ccccc3C2=O)cc1	Non-toxic
O=C1/C(=C\c2ccc(N3CCCC3)cc2)CN(Cc2ccccc2)C/C1=C\c1ccc(N2CCCC2)cc1	Non-toxic
CN(C)c1ccc(/C=C2\CC/C(=C\c3ccc(N(C)C)cc3[N+](=O)[O-])C2=O)c([N+](=O)[O-])c1	Non-toxic

Test system: PC-12
Assay: Neuroprotective activity against amyloid beta (1 to 42)-induced cytotoxicity in rat PC12 cells at 0.01 to 100 uM pretreated for 24 hrs followed by addition of 25 uM amyloid beta (1 to 42) by MTT assay
Assay type: functional, cell-based
Details: not given
Summary of the method: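 PC12 cells (RPMI-1640, 10% heat-inactivated FBS, 37°C, 5% CO2) pre-incubated with compound (0.01-100 μM) in serum-free medium for 24 h, then given 25 µM Aβ1-42. Untreated control lacked Aβ. Selegiline served as positive control. MTT 2.0 mg/ml for 4 h at 37°C, DMSO solubilization, 570/630 nm read. Mean percent viable cells versus untreated, mean ± SE, n=5.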

SMILES	Activity
CN(C)c1ccc(/C=C2\Cc3ccccc3C2=O)c([N+](=O)[O-])c1	Active
O=C1/C(=C/c2ccc(N3CCCC3)cc2)CC/C1=C\c1ccc(N2CCCC2)cc1	inactive
CN(C)c1ccc(/C=C/C(=O)/C=C/c2ccc(N(C)C)cc2[N+](=O)[O-])c([N+](=O)[O-])c1	Active
CCOC(OCC)c1ccc(/C=C2\CCC/C(=C\c3ccc(C(OCC)OCC)cc3)C2=O)cc1	Active
CN1C/C(=C/c2ccc(N3CCCC3)cc2)C(=O)/C(=C/c2ccc(N3CCCC3)cc2)C1	inactive
CCOC(OCC)c1ccc(/C=C/C(=O)/C=C/c2ccc(C(OCC)OCC)cc2)cc1	inactive
C#CCN(C)[C@H](C)Cc1ccccc1	Active
O=C1/C(=C/c2ccc(N3CCCC3)cc2)Cc2ccccc21	inactive
CN(C)c1ccc(/C=C2/CCC/C(=C\c3ccc(N(C)C)cc3[N+](=O)[O-])C2=O)c([N+](=O)[O-])c1	Active
O=C1/C(=C\c2ccc(N3CCCC3)cc2)CNC/C1=C\c1ccc(N2CCCC2)cc1	inactive
CCOC(OCC)c1ccc(/C=C2\CN(Cc3ccccc3)C/C(=C\c3ccc(C(OCC)OCC)cc3)C2=O)cc1	inactive
CN(C)c1ccc(/C=C2/CN(Cc3ccccc3)C/C(=C\c3ccc(N(C)C)cc3[N+](=O)[O-])C2=O)c([N+](=O)[O-])c1	Active
O=C1/C(=C\c2ccc(N3CCCC3)cc2)COC/C1=C\c1ccc(N2CCCC2)cc1	inactive
O=C1/C(=C\c2ccc(N3CCCC3)cc2)CCC/C1=C\c1ccc(N2CCCC2)cc1	inactive
CN1C/C(=C/c2ccc(N(C)C)cc2[N+](=O)[O-])C(=O)/C(=C/c2ccc(N(C)C)cc2[N+](=O)[O-])C1	Active
CN(C)c1ccc(/C=C2\CCc3ccccc3C2=O)c([N+](=O)[O-])c1	Active

SMILES	Activity
CN(C)c1ccc(/C=C/C(=O)C2CCc3ccccc3C2=O)c([N+](=O)[O-])c1 (configuration not stated)	Active
CCOC(OCC)c1ccc(/C=C2\CN(C)C/C(=C\c3ccc(C(OCC)OCC)cc3)C2=O)cc1	Active
O=C1/C(=C/c2ccc(N3CCCC3)cc2)CCc2ccccc21	inactive
O=C(/C=C/c1ccc(N2CCCC2)cc1)/C=C/c1ccc(N2CCCC2)cc1	inactive
CN(C)c1ccc(/C=C2/CNC/C(=C\c3ccc(N(C)C)cc3[N+](=O)[O-])C2=O)c([N+](=O)[O-])c1	Active
CCOC(OCC)c1ccc(/C=C2\CC/C(=C\c3ccc(C(OCC)OCC)cc3)C2=O)cc1	inactive
CCOC(OCC)c1ccc(/C=C2\Cc3ccccc3C2=O)cc1	inactive
CCOC(OCC)c1ccc(/C=C2\COC/C(=C\c3ccc(C(OCC)OCC)cc3)C2=O)cc1	inactive
CCOC(OCC)c1ccc(/C=C2\CNC/C(=C\c3ccc(C(OCC)OCC)cc3)C2=O)cc1	Active
O=C(/C=C/c1ccc(N2CCCC2)cc1)C1CCc2ccccc2C1=O (configuration not stated)	inactive
CN(C)c1ccc(/C=C2/COC/C(=C\c3ccc(N(C)C)cc3[N+](=O)[O-])C2=O)c([N+](=O)[O-])c1	Active
CCOC(OCC)c1ccc(/C=C/C(=O)C2CCc3ccccc3C2=O)cc1 (configuration not stated)	inactive
CCOC(OCC)c1ccc(/C=C2\CCc3ccccc3C2=O)cc1	inactive
O=C1/C(=C\c2ccc(N3CCCC3)cc2)CN(Cc2ccccc2)C/C1=C\c1ccc(N2CCCC2)cc1	inactive
CN(C)c1ccc(/C=C2\CC/C(=C\c3ccc(N(C)C)cc3[N+](=O)[O-])C2=O)c([N+](=O)[O-])c1	Active

Test system: not listed separately
Assay: Neuroprotective activity against amyloid beta (1 to 42)-induced cytotoxicity in rat PC12 cells at 100 uM pretreated for 24 hrs followed by addition of 25 uM amyloid beta (1 to 42) by MTT assay
Assay type: functional, PC-12
Details: not given
Summary of the method: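 PC12 cells in RPMI-1640/10% heat-inactivated FBS, 37°C, 5% CO2, seeded 1×10^4 cells/well. Compound pre-incubation 24 h in serum-free medium, then 25 µM Aβ1-42 added; selegiline as positive control. MTT 2.0 mg/ml, 4 h at 37°C, formazan dissolved in DMSO, read 570/630 nm. Viability as % of untreated cells, mean ± SE, n=5.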

SMILES	Activity
CCOC(OCC)c1ccc(/C=C2\CCC/C(=C\c3ccc(C(OCC)OCC)cc3)C2=O)cc1	<=87%
CN1C/C(=C/c2ccc(N(C)C)cc2[N+](=O)[O-])C(=O)/C(=C/c2ccc(N(C)C)cc2[N+](=O)[O-])C1	<=87%
CN(C)c1ccc(/C=C2\CCc3ccccc3C2=O)c([N+](=O)[O-])c1	<=87%
CCOC(OCC)c1ccc(/C=C2\CN(C)C/C(=C\c3ccc(C(OCC)OCC)cc3)C2=O)cc1	<=87%
CN(C)c1ccc(/C=C2/CNC/C(=C\c3ccc(N(C)C)cc3[N+](=O)[O-])C2=O)c([N+](=O)[O-])c1	<=87%
CCOC(OCC)c1ccc(/C=C2\CNC/C(=C\c3ccc(C(OCC)OCC)cc3)C2=O)cc1	<=87%

— ChEMBL document CHEMBL3286139, “Synthesis of α, β-unsaturated carbonyl based compounds as acetylcholinesterase and butyrylcholinesterase inhibitors: characterization, molecular modeling, QSAR studies and effect against amyloid β-induced cytotoxicity” (Eur J Med Chem, 2014)
